Measured values taken from ChEMBL document CHEMBL1122351, “Synthesis of (E)-1-(5-chlorothien-2-yl)-2-(1H-imidazol-1-yl)ethanone 2,6-dichlorophenylhydrazone hydrochloride, a novel, orally active antifungal agent” (1983).
Converted amounts (≈) assume the structure as drawn.

What was measured:
[1] = tested on: Candida albicans; experiment: In vitro antifungal activity against Candida albicans 3153; type: functional
Outline: (§1)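 Agar dilution in Sabouraud dextrose agar in microtitre wells. Drug stock in Me2SO, serial twofold dilutions to final 0.8–100 µg/mL, final Me2SO 1%. Candida inoculum 10^4 cells/mL, read after 24 h at 37 °C. Dermatophytes used mycelial inocula, read after 5 days at […]. MIC is the highest dilution with no visible growth. Run in duplicate.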

[2] = tested on: Candida albicans; experiment: In vitro antifungal activity against Candida albicans B; type: functional; outline: as §1
[3] = tested on: Candida albicans; experiment: In vitro antifungal activity against Candida albicans GB; type: functional; outline: as §1
[4] = tested on: Epidermophyton floccosum; experiment: In vitro antifungal activity against Epidermophyton floccosum; type: functional; outline: as §1
[5] = tested on: Microsporum canis; experiment: In vitro antifungal activity against Microsporum canis; type: functional; outline: as §1
[6] = tested on: Trichophyton rubrum; experiment: In vitro antifungal activity against Trichophyton rubrum; type: functional; outline: as §1
[7] = tested on: Trichophyton benhamiae; experiment: In vitro antifungal activity against Trichophyton mentagrophytes; type: functional, Arthroderma benhamiae; outline: as §1
[8] = tested on: Candida albicans; experiment: In vitro antifungal activity against Candida albicans A; type: functional; outline: as §1
[9] = tested on: Cavia porcellus; experiment: Effect of topical administration (1% w/v) on course of expt. Ringworm infections in guinea pig by Trichophyton mentagrophytes; type: functional
Outline: (§2)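 Female guinea pigs, eight per group, shaved backs infected with a saline suspension of T. mentagrophytes spores. Drug given orally or applied topically; topical positive control was a 1% w/v solution in polyethylene glycol 200. Disease course followed by culture of skin and hair samples from on and around the infection sites. Result given as % reduction in recovery versus control.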

[10] = tested on: Rattus norvegicus; experiment: Percent reduction in recovery of Candida albicans (experimental vaginitis) in rats by topical administration at 1% w/v; type: functional, Vagina
[11] = tested on: Cavia porcellus; experiment: Effect of oral administration (60 mg/kg) on course of expt. Ringworm infections in guinea pig by Trichophyton mentagrophytes; type: functional; outline: as §2
[12] = tested on: Mus musculus; experiment: Effect of oral administration (10 mg/kg) on recovery of Candida albicans from kidneys of mice with expt. candidal infection; type: functional
Outline: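 Mice (10 per group) infected intravenously with a sublethal dose (50 × 10^4 cells) of C. albicans. Oral gavage at 0 and 24 h after infection. Kidneys excised 2 days post-infection, weighed and homogenized. Diluted homogenates plated on glucose-peptone agar for 24 h at 37 °C. Colony counts compared with infected, untreated controls and expressed as % reduction.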

[13] = tested on: Rattus norvegicus; experiment: Percent reduction in recovery of Candida albicans (experimental vaginitis) in rats at 10 mg/kg (po); type: functional, Vagina
Outline: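 Female Wistar rats, 6 per group, hysterectomized and ovariectomized. Pseudoestrus induced and kept by s.c. estradiol diacetate (125 µg) every 3 days. Infected intravaginally with 10^7 C. albicans cells on 2 successive days, with 2 days to establish. Maximal infection meant >600 colonies per 50 µL vaginal washing. Dosed by oral gavage; % reduction in recovery versus control.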

[14] = tested on: Cavia porcellus; experiment: Effect of oral administration (30 mg/kg) on course of expt. Ringworm infections in guinea pig by Trichophyton mentagrophytes; type: functional; outline: as §2
[15] = tested on: Cavia porcellus; experiment: Effect of topical administration (2% w/v) on course of expt. Ringworm infections in guinea pig by Trichophyton mentagrophytes; type: functional; outline: as §2
[16] = tested on: Mus musculus; experiment: Effect of oral administration (2.5 mg/kg) on recovery of Candida albicans from kidneys of mice with expt. candidal infection; type: functional
Outline: (§3)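 Mice, 10 per group, infected intravenously with a sublethal dose (50 × 10^4 cells) of C. albicans. Oral gavage at 0 and 24 h after infection. Killed 2 days post-infection; kidneys excised, weighed, homogenized, diluted and plated on glucose-peptone agar, 24 h at 37 °C. Colony counts compared with infected untreated controls, given as % reduction.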

[17] = tested on: Mus musculus; experiment: Effect of oral administration (20 mg/kg) on recovery of Candida albicans from kidneys of mice with expt. candidal infection; type: functional; outline: as §3
[18] = tested on: Mus musculus; experiment: Effect of oral administration (5 mg/kg) on recovery of Candida albicans from kidneys of mice with expt. candidal infection; type: functional; outline: as §3
[19] = tested on: Rattus norvegicus; experiment: Percent reduction in recovery of Candida albicans (experimental vaginitis) n rats at 20 mg/kg (po); type: functional, Vagina
Outline: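 Female Wistar rats, 6 per group, hysterectomized and ovariectomized. Pseudoestrus induced with subcutaneous estradiol diacetate (125 µg) after 3 weeks, then every 3 days. Infected intravaginally with 10^7 C. albicans cells on 2 successive days; treatment began 2 days later. Infection confirmed by >600 colonies per 50 µL vaginal washings. Oral dosing by gavage. Result given as % reduction in recovery versus control.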

[20] = tested on: Rattus norvegicus; experiment: Percent reduction in recovery of Candida albicans (experimental vaginitis) n rats by topical administration at 1% w/v; type: functional, Vagina

MIC [1]	MIC [2]	MIC [3]	MIC [4]	MIC [5]	MIC [6]	MIC [7]	MIC [8]	SMILES	Reduction [12]	Reduction [13]	other results
12.5 µg/mL	6.2 µg/mL	12.5 µg/mL	25 µg/mL	25 µg/mL	12.5 µg/mL	12.5 µg/mL	6.2 µg/mL	Cl.Clc1ccc(/C(Cn2ccnc2)=N\Nc2c(Cl)cccc2Cl)s1			
								Clc1ccccc1C(c1ccccc1)(c1ccccc1)n1ccnc1 [CLOTRIMAZOLE]			Reduction [9]: 88%; Reduction [10]: 75%
								COC1=CC(=O)C[C@@H](C)[C@]12Oc1c(Cl)c(OC)cc(OC)c1C2=O [GRISEOFULVIN]			Reduction [11]: 90%
								CC(=O)N1CCN(c2ccc(OCC3COC(Cn4ccnc4)(c4ccc(Cl)cc4Cl)O3)cc2)CC1 (stereo not drawn) [KETOCONAZOLE]	57%	68%	
12.5 µg/mL	6.2 µg/mL	12.5 µg/mL	25 µg/mL	25 µg/mL	25 µg/mL	12.5 µg/mL	6.2 µg/mL	Cl.Clc1ccc(/C(Cn2ccnc2)=N/Nc2c(Cl)cccc2Cl)s1 [ZINOCONAZOLE HYDROCHLORIDE]	65%	47%	Reduction [14]: 70%; Reduction [15]: 77%; Reduction [16]: 9%; Reduction [17]: 44%; Reduction [18]: 43%; Reduction [19]: 63%; Reduction [20]: 54%

SMILES	MIC [1]	MIC [2]	MIC [3]	MIC [4]	MIC [5]	MIC [6]	MIC [7]	MIC [8]	Reduction [12]	Reduction [13]	other results
Clc1ccc(COC(Cn2ccnc2)c2ccc(Cl)cc2Cl)c(Cl)c1 (stereo not drawn) [MICONAZOLE]	12.5 µg/mL (≈ 30 µM)	6.2 µg/mL (≈ 14.9 µM)	6.2 µg/mL (≈ 14.9 µM)	12.5 µg/mL (≈ 30 µM)	6.2 µg/mL (≈ 14.9 µM)	1.6 µg/mL (≈ 3.84 µM)	1.6 µg/mL (≈ 3.84 µM)	6.2 µg/mL (≈ 14.9 µM)			
